PubChem BioAssay
Records with an inconclusive call do not appear.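 Rule for the calls, unless noted: active = viability increase at or above a cutoff of the median across tested compounds plus 3 SD (cut at about 8.5% in these data, passing the limit was not always enough); inconclusive = some gains above the cutoff, reason not given; inactive = the rest.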

What was measured:
[1] = S. cerevisiae growth inhibition in permissive medium (OD615), pilot counter-assay for S. cerevisiae lifespan shortening project, permissive growth control (AID 705;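 active = growth inhibition above 25% in both replicates, a cutoff set 3 SD above the mean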); details: OD615, 24 h, at 10 µM, active compounds read high
Procedure, shortened: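 System: Engineered DeaD yeast | Buffer or medium: SC raffinose/galactose permissive medium | Incubation: Cells pre-grown 4 h, then 24 h compound exposure, 30 °C humidified | Measured by: Absorbance (optical density) at 615 nm | Read-out: Reduction in yeast growth (OD615)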

[2] = S. cerevisiae growth inhibition in restrictive medium, OD615, pilot screen, restrictive growth control, yeast lifespan reduction project (AID 706;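 active = growth inhibition above a set limit, 3 SD over mean compound inhibition, in both replicates, cut at about 43% in these data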;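 note: modified DeaD lifespan yeast strain shifted to restrictive glucose medium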); details: OD615, 48 h, at 10 µM, active compounds read high
Procedure, shortened: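 Material: modified S. cerevisiae; Medium: glucose-based CSMM-D restrictive medium; Compound dosing: one concentration, 10 µM final, 0.25% DMSO; Incubation: 48 h compound exposure at 30 °C; Measured by: OD615.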

[3] = doxorubicin toxicity protection in MRP-1 cells – H69AR cells, CellTiter-Glo, duplicate, MRP-1 activator project, pilot screen (AID 807); details: H69AR viability with doxorubicin, CellTiter-Glo luminescence; at 10 µM; active compounds read high;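 note: compound pretreatment 18-22 h then 72 h combined with doxorubicin; 0% = doxorubicin alone and 100% = vehicle without doxorubicin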
[4] = viability of HCT116 without oncogenic beta-catenin – human colon tumor cells, pilot screen (AID 823;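 active = cell viability at or below a set limit in both duplicate runs, the limit being the all-compound median minus 4 SD, cut at about 23% in these data, passing the limit was not always enough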;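 note: 0% = wells killed by 20 µM Hyamine and 100% = untreated DMSO cell wells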); details: HCT116 beta-catenin knockout viability, CellTiter-Glo, 60 h; at 10 µM; active compounds read low
[5] = viability of PTEN-null HCT116 cells – cell-based, HCT116 clonal line, CellTiter-Glo, pilot screen (AID 824;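 active = viability at or below 27.92% in each of two runs, the all-compound median minus 4 SD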;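 note: 0% = 20 µM Hyamine control and 100% = vehicle cell control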); details: HCT116 PTEN-deleted viability, 60 h, at 10 µM, active compounds read low
[6] = RAM pathway blockade in budding yeast – dse1pr::URA3 reporter, 5-FOA selection, pilot screen (AID 869;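 active = inhibition over a set limit, the all-compound mean plus 3 SD, in both replicate runs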;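 note: 0% = DMSO wells with no growth and 100% = 10 µM 1-NA-PP1 with full growth; RAM network block rescues cells from 5-FOA so hits raise OD615 growth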); details: S. cerevisiae dse1pr::URA3 5-FOA growth, OD615, 2 d; at 10 µM; active compounds read high; strain carries analog-sensitive mutant Cbk1 kinase
[7] = RAM signaling pathway blockade in yeast – S. cerevisiae, Pdr1DBD-CYC8 efflux-inhibited sensitized strain, primary screen (AID 1298;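 active = RAM network inhibition above 8.4% in each of two replicates, 3 SD over the compound average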;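 note: 0% = DMSO untreated cells without growth and 100% = 10 µM 1-NA-PP1 full growth; higher means more yeast growth rescued from 5-FOA killing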); details: S. cerevisiae cbk1-as DSE1-URA3 strain, 5-FOA growth OD615, 2 d; at 50 µM; active compounds read high

CC1CCCC(C)N1c1nnc(N)s1 (configuration not stated)
inactive: growth inhibition [1] 0.52% | growth inhibition [2] 30.8% | viability increase [3] -1.42% | viability [4] 104% | viability [5] 102% | inhibition [6] 0.385% | RAM network inhibition [7] 0.17%

O=C(NC1CCCc2ccccc21)C1CCN(C(=O)c2sccc2-n2cccc2)CC1 (configuration not stated)
inactive: growth inhibition [1] -5.99% | growth inhibition [2] -8.89% | viability increase [3] -4.24% | viability [4] 84.7% | viability [5] 78.7% | inhibition [6] -0.305% | RAM network inhibition [7] 4.28%

COC(=O)C(Cc1ccccc1)NC(=O)CSc1nc(C)cc(=O)[nH]1 (configuration not stated)
inactive: growth inhibition [1] -8.37% | growth inhibition [2] -4.86% | viability increase [3] -2.4% | viability [4] 101% | viability [5] 91.7% | inhibition [6] 1.4% | RAM network inhibition [7] -0.21%

O=C(Cn1cnc2c(cnn2-c2ccccc2)c1=O)N1CCOCC1
inactive: growth inhibition [1] -4% | growth inhibition [2] -3.03% | viability increase [3] -0.44% | viability [4] 101% | viability [5] 102% | inhibition [6] 0.17% | RAM network inhibition [7] 1.17%

CN1CCN(c2ncnc3c2sc2nc(N4CCCC4)c4c(c23)CC(C)(C)OC4)CC1
inactive: growth inhibition [1] -21.2% | growth inhibition [2] -18.1% | viability increase [3] -3.25% | viability [4] 99.6% | viability [5] 97.1% | inhibition [6] 0.735% | RAM network inhibition [7] -0.84%

CCc1ccc(Nc2cc(C)nc3nc(C)nn23)cc1
inactive: growth inhibition [1] -16.8% | growth inhibition [2] -7.12% | viability increase [3] -4.04% | viability [4] 96.8% | viability [5] 96% | inhibition [6] 1.99% | RAM network inhibition [7] 4.01%

O=C(O)c1cccc(CN2C(=O)CSC2=O)c1
inactive: growth inhibition [1] -9.39% | growth inhibition [2] -12.3% | viability increase [3] -0.3% | viability [4] 95.7% | viability [5] 97.5% | inhibition [6] 0.91% | RAM network inhibition [7] 1.41%

Cc1cc(Nc2ccc(Br)cc2F)n2ncnc2n1
inactive: growth inhibition [1] -2.09% | growth inhibition [2] 11.9% | viability increase [3] -3.52% | viability [4] 90.6% | viability [5] 87.2% | inhibition [6] 0.76% | RAM network inhibition [7] -0.94%

Cc1ccccc1-n1c(Cn2c(=O)sc3ccccc32)nnc1SCC(=O)Nc1nccs1
inactive: growth inhibition [1] -3.9% | growth inhibition [2] -13% | viability increase [3] -5.13% | viability [4] 75.2% | viability [5] 59.9% | inhibition [6] 2.25% | RAM network inhibition [7] 5.86%

COc1ccc(CNc2oc(C)nc2C#N)cc1
inactive: growth inhibition [1] -0.095% | growth inhibition [2] 5.62% | viability increase [3] -1.84% | viability [4] 98.6% | viability [5] 93.1% | inhibition [6] 0.24% | RAM network inhibition [7] 6.09%

CC(C)c1nc(SCC(=O)Nc2ccc3c(c2)OCCO3)c2c(=O)n(C)c(=O)n(C)c2n1
inactive: growth inhibition [1] 0.9% | growth inhibition [2] 4.21% | viability increase [3] -2.28% | viability [4] 85.4% | viability [5] 84.4% | inhibition [6] 3.59% | RAM network inhibition [7] 5.72%

Cc1cccc2sc(NC(=O)c3ccc(Cl)s3)nc12
inactive: growth inhibition [1] -21.9% | growth inhibition [2] -21.5% | viability increase [3] -7.7% | viability [4] 68.7% | viability [5] 56% | inhibition [6] 2.64% | RAM network inhibition [7] 5.32%

CCOc1ccc2nc(N3CCC(C(=O)Nc4nnc(CC)s4)CC3)sc2c1
inactive: growth inhibition [1] -13.1% | growth inhibition [2] -21.7% | viability increase [3] -0.45% | viability [4] 95.8% | viability [5] 95.1% | inhibition [6] 2.67% | RAM network inhibition [7] 6.98%

Brc1[nH]nc2ccccc12
inactive: growth inhibition [1] -1.23% | growth inhibition [2] 5.22% | viability increase [3] -3.24% | viability [4] 96.7% | viability [5] 94.9% | inhibition [6] 0.28% | RAM network inhibition [7] 0.05%

CCOC(=O)CN1CC23C=CC(O2)C(C(=O)Nc2ccc4c(c2)OCO4)C3C1=O (configuration not stated)
inactive: growth inhibition [1] -0.14% | growth inhibition [2] 3.22% | viability increase [3] -1.01% | viability [4] 107% | viability [5] 103% | inhibition [6] 2.71% | RAM network inhibition [7] 1.23%

O=C(Nc1ccccc1C1CC1)c1cccs1
inactive: growth inhibition [1] -10.4% | growth inhibition [2] -19.7% | viability increase [3] 1.09% | viability [4] 95% | viability [5] 96.9% | inhibition [6] 1.16% | RAM network inhibition [7] 0.36%

C=CCNc1nc2c(c(=O)[nH]c(=O)n2C)n1Cc1cccc(C)c1
inactive: growth inhibition [1] 2.89% | growth inhibition [2] 2.92% | viability increase [3] -1.47% | viability [4] 102% | viability [5] 87.5% | inhibition [6] 2.04% | RAM network inhibition [7] 5.89%

COc1ccc(OCC(=O)OCCN2C(=O)c3ccccc3C2=O)cc1
inactive: growth inhibition [1] 3.16% | growth inhibition [2] -3.81% | viability increase [3] -0.31% | viability [4] 101% | viability [5] 106% | inhibition [6] 0.97% | RAM network inhibition [7] 8.21%

Cc1ccccc1CSc1nnc(Cn2c(=O)sc3ccccc32)n1C
inactive: growth inhibition [1] -9.17% | growth inhibition [2] 11.4% | viability increase [3] 1.46% | viability [4] 95.6% | viability [5] 98.5% | inhibition [6] 1.81% | RAM network inhibition [7] 6.66%

COc1ccc(NC(=O)c2cc3ccccn3n2)cc1
inactive: growth inhibition [1] -2.21% | growth inhibition [2] 0.42% | viability increase [3] -0.18% | viability [4] 81% | viability [5] 73.1% | inhibition [6] -0.545% | RAM network inhibition [7] 0.83%

CCOC(=O)c1[nH]c2ccccc2c1NC(=O)c1ccc2c(c1)OCO2
inactive: growth inhibition [1] -2.92% | growth inhibition [2] -6.88% | viability increase [3] -4.72% | viability [4] 85.6% | viability [5] 85.6% | inhibition [6] 1.8% | RAM network inhibition [7] 2.88%

Cn1c(C(=O)N2CCN(Cc3ccc4c(c3)OCO4)CC2)cc2c(=O)n(C)c3ccccc3c21
inactive: growth inhibition [1] -1.14% | growth inhibition [2] 0.725% | viability increase [3] -1.54% | viability [4] 67.9% | viability [5] 71.9% | inhibition [6] 3.29% | RAM network inhibition [7] 0.67%

CC1CC(C)CN(C(=O)CSc2nnc(-c3ccc(Cl)s3)o2)C1 (configuration not stated)
inactive: growth inhibition [1] -4.71% | growth inhibition [2] -6.08% | viability increase [3] 2.04% | viability [4] 96.5% | viability [5] 92.4% | inhibition [6] 0.75% | RAM network inhibition [7] 2.52%

CC1CCCCC1NC(=O)C1CCN(C(=O)c2sccc2-n2cccc2)CC1 (configuration not stated)
inactive: growth inhibition [1] -4.95% | growth inhibition [2] -6.6% | viability increase [3] -1.22% | viability [4] 105% | viability [5] 94.8% | inhibition [6] 2.28% | RAM network inhibition [7] 4.86%

O=C(NC1CCCCC1)C(c1ccccc1)N1CCC2(CC1)OCCO2 (configuration not stated)
inactive: growth inhibition [1] 0.86% | growth inhibition [2] 6.33% | viability increase [3] -4.79% | viability [4] 97.6% | viability [5] 95.5% | inhibition [6] 1.5% | RAM network inhibition [7] 1.43%

CCc1noc2c1/C(=N\O)CC(c1ccccc1)C2 (configuration not stated)
inactive: growth inhibition [1] 0.555% | growth inhibition [2] 4.22% | viability increase [3] 2.87% | viability [4] 83.3% | viability [5] 84.8% | inhibition [6] 1.78% | RAM network inhibition [7] -1.18%

CCOC(=O)c1ccc(NC(=O)CSc2nnc(Cn3c(=O)sc4ccccc43)n2C)cc1
inactive: growth inhibition [1] -8.11% | growth inhibition [2] 12% | viability increase [3] -2.6% | viability [4] 94.1% | viability [5] 88.5% | inhibition [6] 0.665% | RAM network inhibition [7] 3.59%

Cc1ccc2c(c1)NC(=O)C(CC(=O)O)O2 (configuration not stated)
inactive: growth inhibition [1] 2.33% | growth inhibition [2] 0.555% | viability increase [3] -0.27% | viability [4] 103% | viability [5] 99.7% | inhibition [6] 1.48% | RAM network inhibition [7] 4.69%

CC(CCc1ccco1)NC(=O)Cn1nc(Cc2ccncc2)c2ccccc2c1=O (configuration not stated)
inactive: growth inhibition [1] -0.065% | growth inhibition [2] 3.82% | viability increase [3] -4.14% | viability [4] 89.4% | viability [5] 92.7% | inhibition [6] 2.26% | RAM network inhibition [7] 1.95%

CCOC(=O)c1cn[nH]c1N
inactive: growth inhibition [1] -3.76% | growth inhibition [2] 10.1% | viability increase [3] 0% | viability [4] 101% | viability [5] 102% | inhibition [6] -0.235% | RAM network inhibition [7] 0.61%

O=C(Cn1c(=O)oc2cc(S(=O)(=O)N3CCOCC3)ccc21)N1CCc2ccccc2C1
inactive: growth inhibition [1] -5.1% | growth inhibition [2] -8.57% | viability increase [3] -2.45% | viability [4] 103% | viability [5] 93.8% | inhibition [6] 2.44% | RAM network inhibition [7] 4.35%

Cc1c(NC(=O)NCCN2C(=O)C3C4C=CC(C4)C3C2=O)c(=O)n(-c2ccccc2)n1C (configuration not stated)
inactive: growth inhibition [1] -9.82% | growth inhibition [2] -8.71% | viability increase [3] 0.15% | viability [4] 98.2% | viability [5] 99.8% | inhibition [6] 1.09% | RAM network inhibition [7] 4.55%

O=C(OCCOCCN=C1NS(=O)(=O)c2ccccc21)C1CC(=O)N(c2ccccc2)C1 (configuration not stated)
inactive: growth inhibition [1] 4.05% | growth inhibition [2] 5.13% | viability increase [3] -1.16% | viability [4] 100% | viability [5] 87.3% | inhibition [6] 2.11% | RAM network inhibition [7] 1.23%

O=C(O)c1ccc(NS(=O)(=O)c2cccc3cccnc23)cc1
inactive: growth inhibition [1] -2.47% | growth inhibition [2] 7.28% | viability increase [3] -0.56% | viability [4] 102% | viability [5] 94.1% | inhibition [6] 2.25% | RAM network inhibition [7] 1.04%

CCOC(=O)c1c(C)oc2cc(Br)c(O)c(Br)c12
inactive: growth inhibition [1] -19% | growth inhibition [2] -14.6% | viability increase [3] -2.05% | viability [4] 93.6% | viability [5] 85.7% | inhibition [6] 0.86% | RAM network inhibition [7] 0.68%

CSCCC1(C(=O)O)NC(c2ccccc2O)C2C(=O)N(C(C)C)C(=O)C21 (configuration not stated)
inactive: growth inhibition [1] 2.37% | growth inhibition [2] 11.6% | viability increase [3] -1.09% | viability [4] 102% | viability [5] 94.7% | inhibition [6] 0.875% | RAM network inhibition [7] 3.49%
